# RAM inhibit – inhibitors of the yeast RAM network, primary screen, dse1pr::URA3 reporter, 5-FOA selection; S. cerevisiae dse1pr::URA3 reporter, 5-FOA growth OD615, 2 d; analog-sensitive cbk1-as2 kinase mutant strain; inhibition, % at 50 µM; 190,000 compounds, 1.8% hits;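 active means inhibition above a set limit, 3 SD over mean compound inhibition, cut at about 8.4% in these data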;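 further: 0% = DMSO-only wells with no growth and 100% = 10 µM 1-NA-PP1 full growth; inhibition rescues growth on 5-FOA so higher OD means more RAM inhibition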
# NPY-Y1 antag – NPY-Y1 receptor antagonists, primary screen, cell-based. HEK293-CNG Y1 cells, membrane potential fluorescence; NPY at EC95, then isoproterenol. inhibition, % at 3.6 µM. 200,000 compounds, 1% hits. AID 1040, 2008;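 active means inhibition above the campaign mean inhibition of all tested compounds plus 3 SD, cut at about 20% in these data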;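 further: 0% = DMSO wells given NPY plus isoproterenol and 100% = isoproterenol alone without NPY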
#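 material = HEK293 cells with Y1 receptor plus CNG channel | also added = NPY 25 nM then isoproterenol 1 µM plus Ro 20-1724 25 µM | schedule = dye 3 h, compound 60 min room temperature, stimulation 45 min | measured by = membrane potential fluorescence | benchmarks = high control isoproterenol alone, low control NPY with isoproterenol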
# NPY-Y2 PAM-ag – NPY-Y2 potentiators or agonists, primary screen, cell-based | Neuropeptide Y receptor type 2 (Homo sapiens), P49146 | cells expressing NPY-Y2, potentiator/agonist read-out | activation, % at 3.6 µM | 220,000 compounds, 0.45% hits; in the data active means activation above about 27%;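 further: cells stimulated with NPY near EC25 plus isoproterenol at EC100; 0% = vehicle plus submaximal agonist and 100% = vehicle plus saturating agonist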
# Target sequence (P49146 whole entry, looked up): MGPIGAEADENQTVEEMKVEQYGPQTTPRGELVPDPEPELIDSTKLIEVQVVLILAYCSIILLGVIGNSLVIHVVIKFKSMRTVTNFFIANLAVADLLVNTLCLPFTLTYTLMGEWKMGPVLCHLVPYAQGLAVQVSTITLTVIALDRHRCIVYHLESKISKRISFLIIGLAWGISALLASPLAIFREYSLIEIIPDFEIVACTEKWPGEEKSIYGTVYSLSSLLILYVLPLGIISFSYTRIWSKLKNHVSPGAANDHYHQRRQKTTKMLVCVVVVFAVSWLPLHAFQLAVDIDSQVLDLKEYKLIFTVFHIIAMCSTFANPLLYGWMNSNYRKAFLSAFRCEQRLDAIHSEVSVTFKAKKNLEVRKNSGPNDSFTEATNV
# NPY1 pot ag – NPY-Y1 receptor potentiators or agonists, primary screen, cell-based; NPY-Y1 expressing cells, potentiator/agonist activation; activation, % at 3.6 µM; 220,000 compounds, 0.37% hits; AID 1304, 2008; in the data active means activation above about 33%, passing the limit was not always enough;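 further: cells stimulated with NPY at EC10 then isoproterenol at EC100; 0% = low agonist plus stimulus and 100% = saturating agonist plus stimulus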
# Insulin prom inh – inhibitors of insulin promoter-driven GFP, primary screen, imaging, TRM-6 cells, eGFP reporter, cell count | reporter expression induced with tamoxifen | inhibition, % at 2 µM | 130,000 compounds, 0.9% hits | AID 1273, 2008;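 active means inhibition above the mean plus 3 SD, with well images judged a real hit on visual review, cut at about 60% in these data, passing the limit was not always enough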
# NPY Y2 blocker – NPY-Y2 receptor antagonists, primary screen, cell-based. 140,000 compounds, 0.99% hits. inhibition, % at 2.7 µM. NPY-Y2 expressing cells, antagonist mode; in the data active means inhibition above about 17%;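 further: 0% = vehicle with agonist challenge and 100% = reference antagonist with challenge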
# * = called active by the depositor; i = inactive; x = not tested or not shown. Most compounds without a hit are left out; they make up all but 3.8% or so of the library.
SMILES,RAM inhibit,NPY-Y1 antag,NPY-Y2 PAM-ag,NPY1 pot ag,Insulin prom inh,NPY Y2 blocker
COc1cc(C)ccc1OCCOc1cc(C)ccc1Cl,4.2,14.4,-5.4,0.3,-38.2,8.9
CCOC(=O)C(C(=O)OCC)C(C)(C)/C(C)=N\Nc1ccc([N+](=O)[O-])cc1[N+](=O)[O-],9.0*,-6.8,3.2,15.8,13.3,0.2
O=C1OCCN1C(=O)[C@H]1[C@H](c2ccc([N+](=O)[O-])cc2)C(c2cccc(Cl)c2)=NN1c1ccccc1,6.1,-6.6,30.8*,28.5,-272.7,-0.8
O=C(CCCO)CCCCCCCCC[C@H]1N[C@H](CO)[C@@H](O)[C@@H]1O,0.1,0.1,1.9,3.1,-55.0,-0.1
COc1cc(OC)cc(-n2nnnc2SCC(=O)NCCc2ccc(OC)c(OC)c2)c1,0.7,4.0,1.2,-3.2,-3.7,x
N=c1sccn1CC(=O)NC(=O)NC1CCCC1,2.0,1.8,0.1,-0.8,87.5*,1.2
O=C1OCCN1C(=O)[C@H]1[C@H](c2ccc(F)cc2)C(c2ccc(F)cc2)=NN1c1ccccc1,5.8,-2.9,21.4,15.9,36.4,-2.0
Cc1nnc(SC/C=C/c2ccccc2)n(N)c1=O,2.7,8.0,10.1,9.7,-88.9,x
CC(C)Cn1cnc2c(c(-c3ccccc3)c(-c3ccccc3)n2Cc2ccco2)c1=N,2.3,40.2*,3.0,3.6,-28.6,76.2*
CC(C)(C)NCC(O)COc1ccccc1C(C)(C)C (centres undefined),0.8,-12.2,99.2*,107.6*,13.0,4.4
O=[N+]([O-])c1cccc(/C=N/Nc2nc(N3CCCCC3)nc(N3CCCCC3)n2)c1,-1.2,3.0,-1.0,-2.9,71.4*,x
CN(C)S(=O)(=O)c1ccccc1N=C=S,x,x,-1.0,8.5,x,x
CC1=C(C#N)C(/C=N/OCc2ccc(Cl)cc2)CC(=O)N1 (centres undefined),1.1,0.2,15.6,-4.0,83.3*,x
COCCCNC(=O)c1c(NC(=O)C2COc3ccccc3O2)sc2c1CCCC2 (centres undefined),2.4,4.4,-6.9,-36.6,87.1*,-0.6
O=c1c(Br)c(NCc2ccccc2)cnn1-c1ccc(F)cc1,0.8,1.1,6.7,15.3,40.0,x
O=C(NCc1cccs1)c1cc(-c2ccncc2)nc2ccc(Br)cc12,-1.4,3.8,-18.7,-58.1,x,x
Cc1ccc(-c2cc(Cc3ccc(N(C)C)cc3)c(=O)[nH]n2)cc1,x,x,-6.6,-17.8,x,x
COc1ccc(OC)c(S(=O)(=O)NCCc2csc(-c3cccnc3)n2)c1,x,x,6.5,18.5,x,x
Cc1nc(-n2ncc(C#N)c2N)c2c3c(sc2n1)CCC3,0.1,14.4,-1.5,-4.8,41.7,1.4
Cc1ccccc1Nc1c(-c2ccncc2)nc2ccc(Cl)cn12,1.2,-6.0,44.8*,54.1*,x,x
COc1ccc(-c2cn(-c3ccc(OC)cc3)c3[n+]2-c2ccccc2CC3)cc1,0.4,8.0,15.6,-24.6,x,4.9
O=C(c1ccccc1)c1nc2c(n1O)CCCCC2,0.0,-2.6,-3.0,5.1,-105.9,x
O=C(CCc1nnc(CCCCc2ccccc2)o1)N1CCCC(O)C1 (centres undefined),x,x,-2.3,19.9,x,x
COC(=O)CSc1nnc(-c2ccc(S(=O)(=O)NCc3ccccc3Cl)cc2)o1,5.3,-17.0,80.8*,80.0*,-17.9,0.2
O=C(O)CCCCn1c(SCC(=O)Nc2ccccc2C(F)(F)F)nc2ccsc2c1=O,8.7*,6.0,-5.9,-4.4,16.7,5.3
SMILES,RAM inhibit,NPY-Y1 antag,NPY-Y2 PAM-ag,NPY1 pot ag,Insulin prom inh,NPY Y2 blocker
CCC(C)(C(=O)NC1CCCCC1)N(Cc1ccco1)C(=O)c1ccc2c(c1)OCO2 (centres undefined),0.2,49.0*,-18.3,-10.6,29.0,43.1*
COc1cc(OC)cc(C(=O)N[C@H](C(=O)OCC(=O)Nc2ccc(C(N)=O)cc2)C(C)C)c1,1.2,-1.6,3.2,-12.7,-16.2,3.3
CCc1ccccc1NC(=S)N(CCN1CCOCC1)C1CCN(C(C)=O)CC1,-0.5,-1.7,-5.1,7.0,31.2,x
CCOc1ccc(C(=O)CCN2CCCCCC2)cc1,-1.9,-2.0,5.2,-9.9,x,-2.8
CCOCC(=O)Nc1c(C(=O)Nc2ccc(OC)cc2OC)oc2ccccc12,10.8*,5.0,-4.2,-1.2,20.0,4.8
O=C(O)c1ccc(NC(=S)NC(=O)c2cccc(COc3ccccc3)c2)cc1,6.4,3.5,-0.5,-15.5,x,x
COc1ccccc1C(=O)Oc1cc(N)n(S(=O)(=O)c2ccc(C)cc2)n1,1.9,-1.7,-7.0,5.7,78.6*,-3.1
CCNc1nc(NCC)nc(N(n2cnnc2)S(=O)(=O)c2ccc(C)cc2)n1,-0.6,-9.2,-15.3,-8.8,80.0*,-1.0
COc1cc(OC)cc(C(=O)N[C@H](C(=O)Nc2nc(-c3ccc(F)c(F)c3)cs2)C(C)C)c1,2.9,-2.1,-13.8,0.1,-37.5,x
Cc1oc2c(c1C(=O)Nc1cccc(C(=O)O)c1)CCCC2,0.9,3.5,0.3,3.3,65.7*,-1.8
CCOC(=O)c1cccc(NC(=O)CSc2nc3cccnc3n2C)c1,0.4,-8.0,0.6,-7.6,x,7.2
C/C(=N/NC(=O)C1CCN(S(=O)(=O)c2ccc(C)cc2)CC1)c1cccc([N+](=O)[O-])c1,6.3,-2.8,4.7,8.7,-25.9,6.1
O=C(COC(=O)/C=C/c1cccc(Br)c1)NCCC1=CCCCC1,9.8*,2.0,8.1,0.3,-56.7,9.7
Cc1[nH]c2ccc(-c3n[nH]c(=S)n3-c3ccccc3)cc2c1C,3.9,1.7,5.3,7.9,9.4,0.6
COc1ccc(-n2ncc3c(NCc4ccc5c(c4)OCO5)ncnc32)cc1,2.2,-3.8,10.3,8.4,75.0*,15.2
Cc1cccc(-n2nc(C)cc2N)c1,-0.7,1.8,7.7,-8.6,-14.3,-4.2
COc1ccc(CNC(=O)CN(C(=O)Cn2nnc(-c3ccccc3F)n2)c2ccc(C)cc2)cc1,6.7,-6.5,0.9,-8.3,x,x
CN=c1scc(-c2cccs2)n1/N=C/c1ccccc1O,8.9*,-6.1,14.5,30.8,33.3,-2.0
Cc1cc(C)cc(C(=O)NCC(=O)OCC(=O)N(C)C2CCS(=O)(=O)C2)c1 (centres undefined),0.7,2.0,4.2,-0.9,33.3,4.5
Cc1cccc(N(CC(O)CON=C2c3ccccc3-c3ccccc32)S(C)(=O)=O)c1 (centres undefined),9.8*,-1.3,2.3,-10.7,-35.7,1.3
S=C(Nc1ccc2cn[nH]c2c1)Nc1ccccc1Cl,-0.3,5.1,3.0,1.4,64.3*,4.1

# Bioassay records from PubChem BioAssay.
